This excerpt belongs to a sample that is enriched for hits.
INS promoter act = TRM-6 insulin promoter activation; 0.81% of 130,000 active; activation, % at 2 µM; TRM-6 cells, insulin promoter eGFP reporter, imaging; plate-scaled: unstimulated 0, stimulated control 100;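 active means activation at 2 µM above a set limit, confirmed on inspection of the cell images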;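 further: share of cells whose green reporter signal exceeds an intensity cutoff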
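System: human fetal islet-derived TRM-6 cells with tamoxifen-inducible insulin promoter–eGFP reporter; input: seeding density of 1,000 cells per well; buffer or medium: Low-glucose (5.5 mM) medium with tamoxifen; incubation: compound exposure 48 h, 37 °C; measured by: high-content imaging of fixed cells with Hoechst nuclear stain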
The depositor's hits bear a star.

How did CCn1c(=O)n(CC(=O)Nc2cc(OC)ccc2OC)c(=O)c2ccccc21 do in these assays?
INS promoter act: 600*

What do the screens show for `CCOc1ccccc1N(CC(=O)Nc1ccc(S(=O)(=O)N2CCOCC2)cc1)S(=O)(=O)c1ccc(Cl)cc1`?
INS promoter act: 7

How did Cc1ccc(/C=C/C(=O)Nc2ccc(S(=O)(=O)Nc3ncccn3)cc2)cc1 do in these assays?
INS promoter act: -7

What do the screens show for `OCCN(Cc1ccccc1)CC1CC2C=CC1C2` (configuration not stated)?
INS promoter act: 8

What do the screens show for `O=C1c2cccc3cccc(c23)C(=O)N1CC1CCN(S(=O)(=O)c2ccc(F)cc2)CC1`?
INS promoter act: 0

How did CCCN(CCC)c1nc(N)nc(-c2cc(Cl)ccc2OC)n1 do in these assays?
INS promoter act: 83*

Results for CN(C)c1ccc(/C=C/C(O)=C2/C(=O)N(C)C3(C)CC2c2ccccc2O3)cc1 (configuration not stated) ?
INS promoter act: 64

Results for NC(=O)C1(N2CCCCC2)CCN(C(=O)c2cccn3c(=O)c4cc(Cl)ccc4nc23)CC1 ?
INS promoter act: 150*

How did O=C(Nc1ccccc1N1CCOCC1)c1cc(-c2ccncc2)nc2ccccc12 do in these assays?
INS promoter act: 236*

Results for CC(NS(=O)(=O)c1ccc(CCC(=O)NCc2cccnc2)cc1)c1ccccc1 (configuration not stated) ?
INS promoter act: 133

What do the screens show for `CCCn1c(Nc2ccccc2)nc2ccccc21`?
INS promoter act: 10

What do the screens show for `O=C(O)c1cn(Cc2ccccc2)c2ccccc2c1=O`?
INS promoter act: 383*

How did O=C(Nc1ccc(F)c(F)c1)c1ccco1 do in these assays?
INS promoter act: -7

How did C=CCNC(=S)NNC(=O)c1csc(C)c1CC do in these assays?
INS promoter act: 3

How did Cn1nc(CC(=O)Nc2ccc(N3CCN(C(=O)OC(C)(C)C)CC3)cc2)c2ccccc2c1=O do in these assays?
INS promoter act: 5

How did O=C(CCCN1C(=O)c2ccccc2C1=O)NCc1ccco1 do in these assays?
INS promoter act: 239

Results for O=S(=O)(Nc1cc(C(F)(F)F)ccc1N1CCOCC1)c1ccc2ccccc2c1 ?
INS promoter act: 386*

What do the screens show for `COc1ccc(OC)c(CNC(=O)Cc2c(C(=O)O)[nH]c3ccc(Cl)cc23)c1`?
INS promoter act: -78

Results for CCOC(=O)c1ccccc1NC(=O)CN(c1ccc(OCC)cc1)S(C)(=O)=O ?
INS promoter act: 387*

How did C=CCNc1sc(C(=O)c2ccccc2)c(N)c1-c1nc2ccccc2s1 do in these assays?
INS promoter act: 2

Results for COc1ccccc1NC(=O)CN1CCN(c2ccccc2F)CC1 ?
INS promoter act: 7

Results for CNC(=S)N(Cc1cccs1)Cc1cc2cc(OC)c(OC)cc2[nH]c1=O ?
INS promoter act: 3

What do the screens show for `Cc1cc(C)nc(SCC(=O)Nc2ccc(N3CCOCC3)cc2)n1`?
INS promoter act: -10

How did CCOC(=O)C1CCCN(CCC(=O)Nc2cccc(C)c2)C1 (configuration not stated) do in these assays?
INS promoter act: 7

How did CCCc1nc2ccccc2n2cc3c(=O)n(C)c(=O)n(C)c3c12 do in these assays?
INS promoter act: -76

How did Cc1cc(C)c2nc(N3CCCC(C(=O)N4CCN(c5ncccn5)CC4)C3)sc2c1 (configuration not stated) do in these assays?
INS promoter act: -1

How did Cn1c(SCc2ccccc2)nnc1-c1ccncc1 do in these assays?
INS promoter act: 0

What do the screens show for `COc1ccc(/C=N/NC(=O)C2c3ccccc3Oc3ccccc32)c(OC)c1`?
INS promoter act: -4

How did CC1(C)CC(NC(=O)COc2ccc3ccccc3c2)CC(C)(C)N1 do in these assays?
INS promoter act: 5

How did CSc1nnc(C)c(=O)n1COC(=O)COc1ccc(Cl)cc1Cl do in these assays?
INS promoter act: 8

How did Cn1c(CNC(=O)c2ccc(F)cc2)nc2ccccc21 do in these assays?
INS promoter act: 0

How did O=C(c1ccc(-c2ccc([N+](=O)[O-])cc2)o1)N1CCCCC1 do in these assays?
INS promoter act: -7

Results for CCNC(=O)c1ccc2c(c1)C1C3CCC(C3)C1C(c1ccccc1)N2 (configuration not stated) ?
INS promoter act: 8

How did CCOc1ccc(CCNC(=O)COc2cc(=O)n(C)c3ccccc23)cc1OCC do in these assays?
INS promoter act: 7

Results for CCOc1cc(C(=O)N(C)Cc2cc3cc(OC)ccc3[nH]c2=O)cc(OCC)c1OCC ?
INS promoter act: 4

How did O=S(=O)(NCc1ccco1)c1cccc(S(=O)(=O)N2CCOCC2)c1 do in these assays?
INS promoter act: 0

Results for COc1ccc(NC(=O)c2nn(C)c(=O)c3ccccc23)cc1S(=O)(=O)Nc1ccccc1Cl ?
INS promoter act: -7

Results for Cc1ncoc1C(=O)Nc1nccs1 ?
INS promoter act: 7

Results for Cc1cc(NC(=O)c2ccc(S(=O)(=O)N(C)CC3CCCO3)cc2)no1 (configuration not stated) ?
INS promoter act: 414*

What do the screens show for `CCOC(=O)Cn1c(=O)sc2ccccc21`?
INS promoter act: 0

Results for O=C(O)c1ccc(C(=O)Nc2cccc(NC(=O)C3CCCO3)c2)cc1 (configuration not stated) ?
INS promoter act: -6

What do the screens show for `O=C(C1CCCCC1)N(Cc1ccccc1)c1ccccn1`?
INS promoter act: 238

How did N/C(=N\OC(=O)c1ccc(Br)cc1)c1ccccc1 do in these assays?
INS promoter act: -3

How did Cc1cc(-c2ccccc2)n2nc(C)c(C#N)c2n1 do in these assays?
INS promoter act: -3

What do the screens show for `Cc1ccc(C(=O)NCCc2cccc(Cl)c2)cc1[N+](=O)[O-]`?
INS promoter act: 109

What do the screens show for `Cc1onc(-c2ccccc2)c1C(=O)N1CCCSC1=Nc1ccccc1`?
INS promoter act: 250

What do the screens show for `COc1ccc([N+](=O)[O-])cc1NC(=O)CC(c1ccccc1)c1ccccc1`?
INS promoter act: 193

Results for COC(=O)c1[nH]c2ccc(C)cc2c1NC(=O)CN1CCCc2ccccc21 ?
INS promoter act: 166

How did CC(NC(=O)CC12CC3CC(CC(C3)C1)C2)C(=O)O (configuration not stated) do in these assays?
INS promoter act: 176

Results for CC[n+]1c(/C=C/Nc2ccccc2)oc2ccccc21 ?
INS promoter act: 138*

How did Cc1ccc(C)c(-n2nnnc2SCC(=O)NCCC2=CCCCC2)c1 do in these assays?
INS promoter act: 708*

What do the screens show for `CC(C)(C)C(=O)Nc1ccc(C(=O)N/N=C/C2CC3C=CC2C3)cc1` (configuration not stated)?
INS promoter act: -8

What do the screens show for `CN(C)c1nc(SCc2ccc(Cl)cc2)nc2c1CCCC2`?
INS promoter act: 3

How did CCn1c(CSCc2ccc(F)cc2)nnc1SCC(=O)N1CCN(c2ccccc2)CC1 do in these assays?
INS promoter act: 95*

Results for CCOc1ccccc1-n1c(SCC(N)=O)nnc1-c1ccccc1 ?
INS promoter act: 154*

What do the screens show for `COc1ccc(NC(=O)COC(=O)c2ccco2)c([N+](=O)[O-])c1`?
INS promoter act: -9

What do the screens show for `COC(=O)N/N=C/c1cc(Cl)cc(Cl)c1OCc1ccccc1F`?
INS promoter act: -5

Results for Cc1ccc(CN(C(=O)c2ccco2)C(C(=O)NC2CCCC2)c2ccc(N3CCOCC3)cc2)cc1 (configuration not stated) ?
INS promoter act: 153

Results for CCC(=O)Nc1ccc2c(c1)ncn2-c1ccc(C)cc1 ?
INS promoter act: -8

How did Cc1ccc(-c2n[nH]c(=S)n2-c2ccccc2)cc1 do in these assays?
INS promoter act: 485*

What do the screens show for `O=C(CCn1cnc2ccccc2c1=O)Nc1cccc(Cl)c1`?
INS promoter act: 9

Results for O=CNC(Cc1ccccc1)C(=O)O (configuration not stated) ?
INS promoter act: -7
